PMC3517121 (Chembiochem : a European journal of chemical biology, 2011)
Read-outs that look alike come from different tables or passages of the source.

Tests used:
[1] = Molar absorption coefficient; format: physicochemical
How it was run: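 Test cross-linker concentration fixed by 1H NMR in DMSO-d6 with a known concentration of 1,2-dichloroethane, comparing the DCE methylene signal with the cross-linker α-methylene signal. The NMR solution was then diluted in DMSO or in 10 mM phosphate buffer pH 7.0, and UV-Vis spectra were recorded to calculate the molar absorption coefficient.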

Solubility in water = format: physicochemical; conditions: qualitative statement
[2] = cited from earlier work

For `O=C(CCl)Nc1ccc(N=Nc2ccc(-c3ccc(N=Nc4ccc(NC(=O)CCl)cc4)cc3)cc2)cc1` [BPDB, 4,4’-bis(4-(2-chloroacetamido)phenyl)diazenylbiphenyl], the molar absorption coefficient ([1]; at 400 nm in DMSO) was 60,000 M^-1cm^-1.
For `O=C(CCl)Nc1ccc(N=Nc2ccc(-c3ccc(N=Nc4ccc(NC(=O)CCl)cc4)cc3S(=O)(=O)O)c(S(=O)(=O)O)c2)cc1` [BPDBS, 4,4’-bis(4-(2-chloroacetamido)phenyl)diazenylbiphenyl-2,2’-disulfonate], the molar absorption coefficient ([1]; at 360 nm in sodium phosphate buffer, pH 7.0) was 45,000 M^-1cm^-1, the molar absorption coefficient ([1]; at 380 nm in DMSO) was 52,000 M^-1cm^-1 and the solubility in water (Solubility in water) was “water-soluble”.
With `CC(=O)Nc1ccc(N=Nc2ccc(-c3ccc(N=Nc4ccc(NC(C)=O)cc4)cc3)cc2)cc1` [BPDB(r), 4,4’-bis(4-acetamidophenyl)diazenylbiphenyl] the solubility in water (Solubility in water) was “not soluble in water”.
For `O=C(CCl)Nc1ccc(N=Nc2ccc(NC(=O)CCl)c(S(=O)(=O)O)c2)cc1S(=O)(=O)O` [BSBCA, 3,3’-bis(sulfonato)-4,4’-bis(chloroacetamide)azobenzene], the molar absorption coefficient [2] is given as 27,000 M^-1 cm^-1.
